Results on one compound are retold here after PMC10203274 (Plant Communications, 2022).

For assay [1], the target named is T1, NbUGT72AY1 (Nicotiana benthamiana, UniProt A0A8K1ZRH3).
T1 sequence (A0A8K1ZRH3 1-477): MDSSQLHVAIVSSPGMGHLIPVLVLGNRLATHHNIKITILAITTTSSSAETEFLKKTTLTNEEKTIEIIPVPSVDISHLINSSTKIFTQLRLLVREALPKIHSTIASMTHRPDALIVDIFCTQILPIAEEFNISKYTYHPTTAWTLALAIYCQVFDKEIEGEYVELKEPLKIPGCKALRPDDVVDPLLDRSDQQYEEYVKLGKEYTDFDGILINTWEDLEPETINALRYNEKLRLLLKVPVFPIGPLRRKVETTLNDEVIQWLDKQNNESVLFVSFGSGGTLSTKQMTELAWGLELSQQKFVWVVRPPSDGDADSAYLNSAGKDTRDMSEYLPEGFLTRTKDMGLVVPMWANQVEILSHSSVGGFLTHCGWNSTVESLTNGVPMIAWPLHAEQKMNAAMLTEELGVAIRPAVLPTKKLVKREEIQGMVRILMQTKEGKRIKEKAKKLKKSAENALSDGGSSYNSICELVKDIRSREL
As to the kind of experiment: UDP-Glo glycosyltransferase assay, acceptor substrate kinetics. It is filed as biochemical.

For assay [2], the target named is T2, NbUGT72AY1-R91A (Nicotiana benthamiana, UniProt A0A8K1ZRH3, R91A).
T2 sequence (A0A8K1ZRH3 1-477 R91A): T1 sequence (A0A8K1ZRH3 1-477) with R91A
Briefly: UDP-Glo glycosyltransferase assay, kinetics of mutant. The class given is biochemical.

The target in assay [3] is T3, NbUGT72AY1-R91F (Nicotiana benthamiana, UniProt A0A8K1ZRH3, R91F).
T3 sequence (A0A8K1ZRH3 1-477 R91F): T1 sequence (A0A8K1ZRH3 1-477) with R91F
Described as above. It is filed as biochemical.

Assay [4] has as its target T4, NbUGT72AY1-R91M (Nicotiana benthamiana, UniProt A0A8K1ZRH3, R91M).
T4 sequence (A0A8K1ZRH3 1-477 R91M): T1 sequence (A0A8K1ZRH3 1-477) with R91M
The description is as above. It is filed as biochemical.

Assay [5] has as its system StUGT72AY2-chimera (Potato-Tobacco-Potato). Briefly: UDP-Glo glycosyltransferase assay, chimeric mutant. The class given is biochemical, Solanum tuberosum. To be noted: Figure 5B and 5D. The method, boiled down: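 N-terminal GST-fusion enzyme expressed in E. coli BL21(DE3) pLysS (1 mM IPTG, 18°C overnight) and glutathione-eluted. Reaction: 2 μg protein, 100 μM UDP-glucose, and varied acceptor substrate (in DMSO) in 50 mM Tris-HCl pH 7.0, 30°C for 20 min. Stopped with HCl, neutralized with Trizma base, then UDP-Glo luminescence after 30 min dark. Michaelis–Menten or Hill fits from at least three repeats.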

Assay [6] relates to Alternaria alternata. The note with it: in vitro and in vivo; ref Sun et al., 2014; cited from earlier work.

A word on the Vmax: it is the rate approached at saturating substrate.

Changes are numbered by the printed parent chain.

Turning to `COc1cc2ccc(=O)oc2cc1O` [scopoletin], the Vi amounted to 4.4 ± 2.3 nmol/min/mg in assay [1] (Fig S14b series, wild type R91, substrate scopoletin) and 13.1 ± 6.1 nmol/min/mg in assay [4] (Fig S14b, mutant R91M, substrate scopoletin). In addition, the maximal velocity (Vmax) in assay [1] (Figure 5A series, wild type, substrate scopoletin) was found to be 264.3 nmol/min/mg. Further, the Ki in assay [1] (Ki, Fig S14b series, wild type R91, substrate scopoletin) stood at 10.7 ± 2.2 µM; in assay [1] (substrate inhibition (Ki), as stated in the abstract) it was 4 µM; in assay [2], 3.3 ± 0.7 µM; in assay [3] it was 900 ± 300 nM; in assay [4] it was 27.3 ± 4.2 µM. Also, the “enzymatic activity of the chimeric mutant with the substrate” value in assay [5] is “inactive”. Further, the antifungal activity result in assay [6] was “strong antifungal activity”.
